{"data": "Measurements of several laboratories", "target": "Serine/threonine-protein kinase PLK2 (PLK2, Homo sapiens, UniProt Q9NYY3)", "note": "Lines come from different studies, so protocols differ."}
{"Structure (SMILES)": "Cn1cncc1[C@@](O)(COc1ccc(C#N)cc1-c1ccc(OC(F)(F)F)cc1)c1ccc(C#N)cc1", "observed": "cell-free assay", "technique": "competition with immobilised ligand", "concentration": "1 µM", "quantity": "remaining binding", "value": "86%"}
{"Structure (SMILES)": "Nc1ncc(-c2nc(N3CCOCC3)nc(N3CCOCC3)n2)c(C(F)F)n1", "observed": "binding", "technique": "competition with immobilised ligand", "concentration": "10 µM", "quantity": "remaining binding", "value": "73%"}
{"Structure (SMILES)": "N#CC1(c2ccccn2)CCN(Cc2cc(C(=O)O)c(=O)n3ccccc23)CC1", "observed": "cell-free assay", "technique": "competition with immobilised ligand", "concentration": "1 µM", "quantity": "remaining binding", "value": "80%"}
{"Structure (SMILES)": "Cn1cc(-c2cc(F)cc(N3CCn4c(cc5c4CCCC5)C3=O)c2CO)cc(Nc2ccc(N3CCN(C4COC4)CC3)cn2)c1=O", "observed": "enzyme activity", "mode": "inhibitor", "concentration": "0.1 µM", "quantity": "inhibition", "value": "18%"}
{"Structure (SMILES)": "Cc1nn(C)cc1-c1nc2c(N3CCN(Cc4ccc(Cl)cc4)CC3)c(Cl)cnc2[nH]1", "observed": "binding", "technique": "competition with immobilised ligand", "concentration": "1 µM", "quantity": "remaining binding", "value": "93%"}
{"Structure (SMILES)": "O=c1[nH]c2ccccc2n1C1CCN(Cc2ccc(-c3[nH]c4cc5ncnc5cc4nc3-c3ccccc3)cc2)CC1", "observed": "cell-free assay", "concentration": "0.5 µM", "quantity": "remaining signal", "value": "95.5%"}
{"Structure (SMILES)": "Cn1cc(-c2cccc(N3CCc4c(sc5c4CC(C)(C)C5)C3=O)c2CO)cc(Nc2ccncn2)c1=O", "observed": "enzyme activity", "mode": "inhibitor", "concentration": "1 µM", "quantity": "inhibition", "value": "21%"}
{"Structure (SMILES)": "CC(C)(C)c1cc(C=C(C#N)C#N)cc(Br)c1O", "observed": "enzyme activity", "mode": "inhibitor", "concentration": "0.5 µM", "quantity": "remaining activity", "value": "92.6%"}
{"Structure (SMILES)": "COc1ncccc1-c1cnn2ccc(N3CCN(C(=O)OC(C)C)CC3)nc12", "observed": "binding", "technique": "competition with immobilised ligand", "concentration": "1 µM", "quantity": "remaining binding", "value": "96%"}
